Assay results: paper PMC6030392 (Neoplasia (New York, N.Y.), 2018)
Like-named read-outs stand apart in the source and are kept apart here. Marks after values point to notes of the source that are not given here. Each block holds one compound with its values, some of them ahead of it.

Assays:
Bcrp1 = molecular target: T1, Bcrp1 (Mus musculus, UniProt Q7TMS5); assay: In vitro Transwell transport, MDCKII parent versus Bcrp1 transduced subline; assay type: in vitro ADME
T1 sequence (Q7TMS5 1-657): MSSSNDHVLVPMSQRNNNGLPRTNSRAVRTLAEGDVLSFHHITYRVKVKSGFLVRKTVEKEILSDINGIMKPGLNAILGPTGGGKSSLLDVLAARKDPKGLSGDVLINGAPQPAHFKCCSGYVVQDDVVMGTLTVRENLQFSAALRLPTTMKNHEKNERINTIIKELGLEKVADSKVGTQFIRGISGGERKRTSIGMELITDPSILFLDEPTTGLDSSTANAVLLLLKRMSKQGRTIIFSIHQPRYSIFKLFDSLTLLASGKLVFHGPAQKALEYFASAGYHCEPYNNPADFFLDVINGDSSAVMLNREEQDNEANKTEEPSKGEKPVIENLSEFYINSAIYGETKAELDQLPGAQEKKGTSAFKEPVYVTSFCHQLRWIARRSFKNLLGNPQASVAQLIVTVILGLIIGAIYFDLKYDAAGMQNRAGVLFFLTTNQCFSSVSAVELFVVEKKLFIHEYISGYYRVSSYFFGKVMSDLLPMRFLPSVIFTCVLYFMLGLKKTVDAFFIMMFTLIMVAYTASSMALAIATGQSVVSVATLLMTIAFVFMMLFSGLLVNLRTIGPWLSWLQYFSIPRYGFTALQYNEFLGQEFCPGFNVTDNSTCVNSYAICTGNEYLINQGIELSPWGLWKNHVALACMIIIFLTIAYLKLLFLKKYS
Method in brief: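 MDCKII parent and Bcrp1-transduced cells were grown 3 days on 3.0 μm polycarbonate Transwell filters (1 × 10⁶ cells/well) in MEM with 10% FBS at 37°C. Test compound (40 μg/ml in OptiMEM) went apical or basolateral. Inhibitor went to both sides, plus a P-gp blocker (5 μM). Sampling was every 30 min to 2 h, with half the donor refreshed each time. Wells leaking >1.5%/h were excluded. Analysis by HPLC.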

[1] = cited from earlier work
[2] = dose level of 100 mg/kg; cited from earlier work
[3] = cited from earlier work; remark: listed apart in the source
[4] = cited from earlier work; remark: listed apart in the source
[5] = C57BL × DBA/2 F1 mice; cited from earlier work
[6] = Stability in culture medium at 37°C; assay type: physicochemical
[7] = Recovery in acceptor compartment of Transwell; assay type: in vitro ADME; settings: after 30 minutes; transport medium pH 7.4
Mdr1a (P-gp) = Mdr1a (P-gp) (Mus musculus, UniProt P21447); assay: In vitro Transwell transport, LLC-PK1 parent versus Mdr1a transduced subline; assay type: in vitro ADME, murine; settings: temozolomide 40 μg/ml; LLC-PK1 vs LLC-Mdr1a
[8] = tested on: GSC457 glioblastoma cells; assay: Orthotopic GSC457 glioblastoma efficacy study; assay type: in vivo, murine; settings: oral 100 mg/kg/day × 7
[9] = tested on: intracranial Mel57-luc tumors; assay: Intracranial Mel57-luc tumor efficacy study; assay type: in vivo, FVB nude mice; settings: oral 100 mg/kg/day × 5
Method in brief: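 WT or Abcb1a/b;Abcg2^−/− FVB nude mice received Mel57-luc cells (100,000 cells/2 μl) stereotactically 2 mm lateral, 1 mm anterior to bregma, 3 mm deep. Tumor load was set by bioluminescence before stratification to oral test compound 100 mg/kg/day for 5 days, untreated control, or combination with oral inhibitor 20–30 min earlier. Repeated imaging was expressed relative to the first measurement and log-transformed.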

[10] = assay type: in vivo, FVB mice; settings: for AUC 0–7 h, brain: mean ± SE, n ≥ 7
Method in brief: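 Male FVB mice (WT, Abcg2^−/−, Abcb1a/b^−/−, Abcb1a/b;Abcg2^−/−; 8–15 weeks) got 50 mg/kg i.v. via tail vein. Groups of […] were sampled at 15 min, 1, 2, 4, 7 h by cardiac puncture (K-EDTA plasma, acidified with 1 M HCl). Brains were homogenized in pH 2 phosphate/1% BSA. Extracts (ethyl acetate) were run on HPLC in duplicate. AUC0–7h by linear trapezoidal rule; brain-to-plasma ratio per animal; two-way ANOVA with Bonferroni.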

[11] = Plasma pharmacokinetics of oral temozolomide; assay type: in vivo, mice; settings: 100 mg/kg oral; WT n = 18, Abcb1a/b;Abcg2^−/− n = 19
[12] = cited from earlier work; remark: listed apart in the source
[13] = Abcb1a/b^−/− mice, 50 mg/kg i.v.

Mdr1a (P-gp), sequence (P21447 whole entry): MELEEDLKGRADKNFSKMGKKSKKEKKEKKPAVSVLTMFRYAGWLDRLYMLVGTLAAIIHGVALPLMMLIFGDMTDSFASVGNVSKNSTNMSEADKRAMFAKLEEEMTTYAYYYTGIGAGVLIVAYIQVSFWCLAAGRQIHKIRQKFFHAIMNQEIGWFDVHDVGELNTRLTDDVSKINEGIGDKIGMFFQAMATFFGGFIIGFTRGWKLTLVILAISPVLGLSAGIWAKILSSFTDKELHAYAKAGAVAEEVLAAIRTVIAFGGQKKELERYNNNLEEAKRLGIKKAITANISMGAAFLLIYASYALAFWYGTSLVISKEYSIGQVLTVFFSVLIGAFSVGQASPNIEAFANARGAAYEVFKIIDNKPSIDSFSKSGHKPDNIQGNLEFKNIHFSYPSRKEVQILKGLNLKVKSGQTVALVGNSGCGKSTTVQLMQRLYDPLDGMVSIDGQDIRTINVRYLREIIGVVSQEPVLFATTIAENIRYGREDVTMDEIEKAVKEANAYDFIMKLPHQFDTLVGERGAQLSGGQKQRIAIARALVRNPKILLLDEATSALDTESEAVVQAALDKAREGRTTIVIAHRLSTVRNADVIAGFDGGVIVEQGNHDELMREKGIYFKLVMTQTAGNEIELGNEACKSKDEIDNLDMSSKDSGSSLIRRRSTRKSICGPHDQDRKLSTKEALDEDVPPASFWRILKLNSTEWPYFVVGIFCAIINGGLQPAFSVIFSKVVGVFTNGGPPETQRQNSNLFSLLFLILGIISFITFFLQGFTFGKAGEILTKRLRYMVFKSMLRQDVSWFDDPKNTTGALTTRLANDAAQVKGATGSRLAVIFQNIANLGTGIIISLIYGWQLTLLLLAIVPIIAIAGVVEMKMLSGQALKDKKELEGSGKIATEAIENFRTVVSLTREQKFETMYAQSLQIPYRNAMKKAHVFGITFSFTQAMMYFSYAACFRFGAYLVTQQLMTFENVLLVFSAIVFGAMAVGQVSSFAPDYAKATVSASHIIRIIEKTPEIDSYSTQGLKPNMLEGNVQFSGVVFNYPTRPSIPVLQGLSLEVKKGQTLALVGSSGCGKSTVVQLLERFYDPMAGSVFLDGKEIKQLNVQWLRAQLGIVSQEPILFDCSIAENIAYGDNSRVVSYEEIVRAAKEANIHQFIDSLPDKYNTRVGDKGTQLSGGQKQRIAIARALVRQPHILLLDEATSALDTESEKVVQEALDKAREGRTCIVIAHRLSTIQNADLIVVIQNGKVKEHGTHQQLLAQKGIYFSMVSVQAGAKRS

Compound: COc1cc2ncnc(Nc3ccc(F)c(Cl)c3)c2cc1OCCCN1CCOCC1 [gefitinib]
- plasma levels achievable in patients relative to the level after 100 mg/kg [1]: about 10 fold lower
- plasma levels [2]: about 10 μM
- effect on Bcrp1-mediated transport of temozolomide (Bcrp1; inhibitor 10 μM in the medium): almost completely abrogated

Compound: Cc1ccc(NC(=O)c2ccc(CN3CCN(C)CC3)cc2)cc1Nc1nccc(-c2cccnc2)n1 [imatinib]
- brain penetration ([3]; significantly enhanced in Abcb1a/b;Abcg2^−/− mice): poor
- oral bioavailability [4]: > 90%

Compound: CC(=O)O[C@H]1C(=O)[C@@]2(C)[C@H]([C@H](OC(=O)c3ccccc3)[C@]3(O)C[C@H](OC(=O)[C@H](O)[C@@H](NC(=O)c4ccccc4)c4ccccc4)C(C)=C1C3(C)C)[C@]1(OC(C)=O)CO[C@@H]1C[C@@H]2O [paclitaxel]
- higher brain penetration in Abcb1a/b^−/− compared to WT controls [3]: 5 fold

Compound: CC(=O)c1c(C)c2cnc(Nc3ccc(N4CCNCC4)cn3)nc2n(C2CCCC2)c1=O [palbociclib]
- higher brain penetration in Abcb1a/b^−/− compared to WT controls [3]: approximately 15 fold

Compound: Cn1nnc2c(C(N)=O)ncn2c1=O [temozolomide]
- oral bioavailability [5]: almost complete
- half-life [6]: ~30 min
- fraction of the donor concentration recovered in the acceptor compartment [7]: at least 5%
- transport by P-gp (Mdr1a (P-gp)): very limited, if any, evidence for transport by P-gp
- tumor growth and survival, Abcb1a/b;Abcg2^−/− compared to WT mice [8]: significantly slower tumor growth and longer survival
- antitumor efficacy against intracranial Mel57 tumors, relative to WT mice ([9]; Abcb1a/b;Abcg2^−/− mice): significantly higher
- antitumor efficacy against intracranial Mel57 tumors ([9]; WT mice): modest efficacy
- transport by Bcrp1 (Bcrp1; temozolomide 40 μg/ml, MDCKII vs MDCKII-Bcrp1, zosuquidar 5 μM present): clear vectorial transport by Bcrp1
- increase of brain accumulation compared to WT mice ([10]; Abcb1a/b;Abcg2^−/− mice, 50 mg/kg i.v., P < .001): 50%
- AUC 0–7 h, brain ([10]; Abcb1a/b;Abcg2^−/− mice, 50 mg/kg i.v.): 57.09 ± 1.32**^/# μg/g.h
- increase of brain accumulation compared to WT mice [10, 13]: about 20%
- AUC 0–7 h, brain [10, 13]: 44.51 ± 1.56 µg·h/g
- increase of brain accumulation compared to WT mice ([10]; Abcg2^−/− mice, 50 mg/kg i.v.): 20%
- AUC 0–7 h, brain ([10]; Abcg2^−/− mice, 50 mg/kg i.v.): 44.78 ± 1.88 µg·h/g
- AUC 0–7 h, brain ([10]; WT mice, 50 mg/kg i.v.): 36.81 ± 1.11 µg·h/g
- increase of brain penetration compared to wild-type controls ([10]; combined deletion of Abcb1a/b and Abcg2, P < .001): 1.5 fold
- effect of absence of drug transporters on plasma clearance ([10]; knockout vs WT mice, 50 mg/kg i.v.): did not affect the plasma clearance
- plasma AUC in Abcb1a/b;Abcg2^−/− versus WT mice [11]: not significantly different
- main dose-limiting toxicity [12]: bone marrow toxicity

Second part, the compound after the results:

- effect on Bcrp1-mediated transport of temozolomide (Bcrp1; inhibitor 5 μM in the medium): almost completely abrogated
Compound: COc1cc2c(cc1OC)CN(CCc1ccc(NC(=O)c3cccc4c(=O)c5cccc(OC)c5[nH]c34)cc1)CC2 [elacridar]

- effect on Bcrp1-mediated transport of temozolomide (Bcrp1; inhibitor 10 μM in the medium): almost completely abrogated
Compound: C#Cc1cccc(Nc2ncnc3cc(OCCOC)c(OCCOC)cc23)c1 [erlotinib]

- effect on Bcrp1-mediated transport of temozolomide (Bcrp1; inhibitor 50 μM in the medium): not sufficient
Compound: CO[C@@H]1[C@@H](OC(N)=O)[C@@H](O)[C@H](Oc2ccc3c(O)c(NC(=O)c4ccc(O)c(CC=C(C)C)c4)c(=O)oc3c2C)OC1(C)C [novobiocin]
